Results taken from article PMC7165017 (Inorganic chemistry, 2019).
Like-named read-outs stand apart in the source and are kept apart here.

Experiments:
[1] = system: microtubule network in MDA-MB-231 cells; assay: Immunofluorescence study of microtubule network disruption; format: cell-based, human; details: 12 h; cisplatin 50 μM, colchicine 100 nM (controls)
In short: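 5 × 10^4 MDA-MB-231 cells were grown on glass coverslips for 48 h, then treated 12 h (vehicle 0.1% DMSO). Fixation used 4% paraformaldehyde for 10 min and 100 mM glycine quench, followed by 3% BSA/PBST block for 20 min. Rabbit monoclonal anti-α-tubulin (1:400, 2 h) was followed by AlexaFluor 488 anti-rabbit (1:1000, 2 h, dark) and DAPI mount. Confocal imaging used a 63× objective. Microtubule-network perimeter was averaged over ≥10 treated versus ≥10 untreated cells and expressed as relative perimeter.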

Hep G2 cells = assay: MTT cell viability assay, Hep G2; format: cell-based, human; details: read-out: IC50 ± SD, Hep G2, 48 h, normoxia (∼15% O2)
In short: (§1)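 Media: Hep G2 in MEM, MIA PaCa-2 in DMEM, MDA-MB-231 in DMEM/F-12, each with 10% FBS and antibiotics. Cells were seeded at 6 × 10^3 per well and kept 48 h at 37 °C, 5% CO2. Medium was renewed, then compound was added (DMSO ≤0.2%, vehicle-matched) for 48 h in triplicate wells. MTT (1 mg mL−1) ran 3 h; formazan was dissolved in DMSO and read at 595 nm versus untreated wells. IC50 came from a four-parameter variable-slope fit, ≥3 independent experiments. Hypoxic MDA-MB-231 cells were kept at 1.5% O2 for ≥2 passages beforehand.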

MIA PaCa-2 cells = assay: MTT cell viability assay, MIA PaCa-2; format: cell-based, human; details: read-out: IC50 ± SD, MIA PaCa-2, 48 h, normoxia (∼15% O2)
In short: as §1

MDA-MB-231 cells = assay: MTT cell viability assay, MDA-MB-231; format: cell-based, human
In short: as §1

[2] = Solution stability study by 1H NMR; format: physicochemical; details: DMSO-d6/phosphate buffer 3:7 (v/v), within 12 h
In short: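 Complexes were monitored by 1H NMR in DMSO-d6 or DMF-d7 mixed 1:9 (v/v) with degassed 20 mM phosphate buffer (pD 7.4, 4 mM NaCl). Spectra were taken at 25 °C at time points up to 24 h. Free ligands were monitored in DMSO-d6/phosphate buffer 3:7 (v/v).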

Row | Structure (SMILES) | disruption of the microtubule network [1] | hydrolysis of ligand into amine and aldehyde [2] [%] | other results
1 | COc1cc2c(c(OC)c1OC)-c1ccc(OC)c(=O)cc1[C@@H](NC(C)=O)CC2 [colchicine, reference compound] | exhibited microtubule network damage | – | –
2 | [NH2][Pt]([NH2])([Cl])[Cl] [CDDP, cisplatin, reference compound] | did not observe any disruption of the microtubule formation | – | IC50 (Hep G2 cells): 14.3 ± 0.8 µM; IC50 (MIA PaCa-2 cells): 31.8 ± 4.8 µM; IC50 (MDA-MB-231 cells; read-out: IC50 ± SD, MDA-MB-231 (hypo), 48 h, hypoxia (1.5% O2)): 37.8 ± 2.3 µM; IC50 (MDA-MB-231 cells; read-out: IC50 ± SD, MDA-MB-231, 48 h, normoxia (∼15% O2)): 37.2 ± 2.5 µM
3 | COc1cc(N=Cc2ccccc2O)cc(OC)c1OC [Complex L1, 2-{[(3,4,5-Trimethoxyphenyl)imino]-methyl}phenol] | – | ~80 | –
4 | COc1cccc(C=Nc2cc(OC)c(OC)c(OC)c2)c1O [Complex L3, 2-Methoxy-6-{[(3,4,5-trimethoxyphenyl)imino]-methyl}phenol] | – | ~80 | –
